pIC50, pKd: −log10 of the molar value. Activity calls are given as the source filed them. The calls are words filed in the database; no cut-off is given here.
Tests used:
[1] = Aqueous solubility at pH 7.4; type: physicochemical
Blood = experiment: Inhibition of LPS-induced TNFalpha production in human whole blood; type: functional, tissue-based
Method in brief: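 LPS-stimulated TNFα production in whole blood from human donors; IC50 reported as geometric mean of 4–12 donor experiments, SD typically ±50% of the value.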

THP-1 = experiment: Inhibition of LPS-induced TNFalpha production in human THP1 cells; type: functional, cell-based
Method in brief: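 LPS-stimulated TNFα release from THP-1 cells; IC50 values are means of 2–4 experiments, SD for n > 2 typically ±50% of the value.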

[2] = molecular target: T1, Mitogen-activated protein kinase 14 (Homo sapiens, UniProt Q16539); experiment: Binding affinity to p38alpha by exchange curve binding kinetic analysis
T1 sequence (Q16539 whole entry): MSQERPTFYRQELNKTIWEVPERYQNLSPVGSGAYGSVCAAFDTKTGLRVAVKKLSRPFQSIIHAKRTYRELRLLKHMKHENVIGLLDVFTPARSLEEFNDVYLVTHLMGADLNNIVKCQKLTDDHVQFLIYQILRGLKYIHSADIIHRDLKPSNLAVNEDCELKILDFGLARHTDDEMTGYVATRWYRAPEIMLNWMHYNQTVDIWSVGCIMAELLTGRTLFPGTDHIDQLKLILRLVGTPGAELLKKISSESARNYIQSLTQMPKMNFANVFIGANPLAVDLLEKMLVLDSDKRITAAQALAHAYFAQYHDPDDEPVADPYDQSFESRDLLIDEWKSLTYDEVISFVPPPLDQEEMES

[3] = molecular target: T1, Mitogen-activated protein kinase 14
Mus musculus = experiment: Inhibition of LPS-induced endotoxemia in mouse assessed as inhibition of TNFalpha production at 3 mg/kg, po; type: functional
Method in brief: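 Mouse LPS-induced endotoxemia model; compound given orally at 3 mg/kg, and TNFα production is measured and expressed as percent inhibition.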

[4] = molecular target: T1, Mitogen-activated protein kinase 14; experiment: Binding affinity to p38alpha assessed as inhibition of ATF2 phosphorylation preincubated for 4 hrs
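Wherever Tm is given: thermal denaturation measurement of the p38alpha–inhibitor complex, reporting its melting point as a readout of binding.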

Row | solubility [1] [µg/mL] | pIC50 (Blood) | pIC50 (THP-1) | pKd [2] | Tm [3] [°C] | pIC50 [4] | SMILES | Activity (Mus musculus)
1 | < 0.5 | 6.85 | 8.26 | 8.74 | 57.9 | – | COc1ccc(C(C)(C)C)cc1NC(=O)Nc1ccc(-c2ccc(CN3CCOCC3)nc2)c2ccccc12 | –
2 | – | 7.13 | 8.03 | – | 65.5 | – | COc1c(NC(=O)Nc2ccc(-c3ccc(CN4CCOCC4)nc3)c3ccccc23)cc(C(C)(C)C)cc1C(N)=O | –
3 | – | 6.66 | 8.10 | – | 63.6 | – | Cc1ccc(-n2nc(C(C)(C)C)cc2NC(=O)Nc2ccc(-c3ccc(CN4CCOCC4)nc3)c3ccccc23)cc1 | –
4 | – | 6.11 | 7.74 | – | – | – | Cc1ccc(-n2nc(C(C)(C)C)cc2NC(=O)Nc2ccc(OCCN3CCOCC3)c3ccccc23)cc1 [DORAMAPIMOD] | inactive
5 | – | – | – | – | 50.3 | 5.41 | COc1ccc(C(C)(C)C)cc1NC(=O)Nc1cccc2ccccc12 | –
6 | – | 6.15 | 8.06 | – | 53.9 | – | CCc1ccc(C(C)(C)C)cc1NC(=O)Nc1ccc(-c2ccc(CN3CCOCC3)nc2)c2ccccc12 | –
7 | – | 6.96 | 8.07 | – | 58.1 | – | COC(=O)Nc1cc(C(C)(C)C)cc(NC(=O)Nc2ccc(-c3ccc(CN4CCOCC4)nc3)c3ccccc23)c1OC | –
8 | – | < 5.00 | 6.42 | – | 52.7 | – | Cc1ccc(C(C)(C)C)cc1NC(=O)Nc1ccc(OCCN2CCOCC2)c2ccccc12 | –
9 | – | – | – | – | 51.4 | 5.57 | COc1c(NC(=O)c2cc3ccccc3s2)cc(C(C)(C)C)cc1NS(C)(=O)=O | –
10 | – | – | – | – | 56.3 | 7.10 | COc1c(NC(=O)Nc2cccc3ccccc23)cc(C(C)(C)C)cc1NS(C)(=O)=O | –
11 | – | 6.64 | 7.54 | – | 57.9 | – | Cn1nc(C(C)(C)C)cc1NC(=O)Nc1ccc(-c2ccc(CN3CCOCC3)nc2)c2ccccc12 | –
12 | – | 6.74 | 8.03 | – | 54.6 | – | Cc1ccc(C(C)(C)C)cc1NC(=O)Nc1ccc(-c2ccc(CN3CCOCC3)nc2)c2ccccc12 | –
13 | – | 7.01 | 8.00 | – | 65.6 | – | CNC(=O)c1cc(C(C)(C)C)cc(NC(=O)Nc2ccc(-c3ccc(CN4CCOCC4)nc3)c3ccccc23)c1OC | –
